# Screening data (PubChem)
# Hits are enriched below; roughly 7.1% of the tested compounds scored in any of these assays.
# Cav3 T inh – Cav3.2 calcium influx blockers – cell-based, Fluo-4 calcium fluorescence, FDSS, MLSMR library, primary screen | Voltage-dependent T-type calcium channel subunit alpha-1H (Homo sapiens), O95180 | Cav3.2-expressing cells; hits give low values | 100,000 compounds, 4% hits | AID 449739, 2010 | B-score at 10 µM;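 active means single-dose well whose peak fluorescence ratio is a statistical outlier from its plate by either plate-standardised score or position-corrected B-score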
# H69AR inhibit – proliferation blockers of H69AR lung cancer cells, primary screen, cell-based, human, 86K library; H69AR lung tumor viability, ATP luminescence, 72 h; hits give low values; AID 598, 2007; viability, % at 10 µM; 85,000 compounds, 6% hits;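 active means viability at or below 40%; inactive means viability above 40%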;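 further: multidrug resistant small cell line overexpressing MRP-1 efflux transporter; 100% = mean luminescence of untreated control wells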
# bCat KO growth – primary screen for growth suppressors in beta-catenin knockout HCT116 cells (colon tumor, human); HCT116 beta-catenin knockout viability, CellTiter-Glo, 60 h; hits give low values; viability, % at 10 µM; 140,000 compounds, 1.5% hits;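 active means viability at or under a set limit, the compound median less 4 SD, cut at about 6% in these data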;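 further: 0% = Hyamine 1622 control at 20 µM and 100% = untreated cell control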
# HCT116 PTEN-null – growth suppression of PTEN-null HCT116, primary screen, cell-based, CellTiter-Glo; HCT116 PTEN-null viability, 60 h; hits give low values; viability, % at 10 µM; 140,000 compounds, 1.2% hits;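 active means viability at or below a set limit, 4 SD under the median of all tested compounds, cut at about 3.7% in these data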;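 further: PTEN knockout HCT116 line with beta catenin targeted HCT116 as companion control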
# HUVEC prolif 384 – inhibitors of HUVEC proliferation, primary screen, cell-based, 384-well | CellTiter-Glo luminescence, 72 h; hits give low values | viability, % at 10 µM (by protocol) | 86,000 compounds, 1.1% hits | AID 648, 2007;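 active means viability at or below 30%; inactive means viability above 30%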;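 further: 100% = median luminescence of DMSO-only cell control wells on each plate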
# Lung fibro prol – antiproliferative effect on LL 47 fibroblasts – human, LL 47 cells, CellTiter-Glo luminescence, primary screen | LL 47 human lung fibroblast viability, ATP luminescence; hits give low values | viability, % at 10 µM | 85,000 compounds, 1.1% hits | AID 719, 2007;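 active means viability at or below 50% in the single dose screen; inactive means viability above 50%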;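 further: compound exposure lasted 72 h before the ATP readout; 100% = median luminescence of untreated cell-only wells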
#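 material = human LL 47 lung fibroblast cells | dosing = compounds added from tenfold dosing solution, 0.1% DMSO final | timing = overnight cell rest, 72 h compound treatment at 37 °C | measured by = CellTiter-Glo luminescence measuring cellular ATP | evaluation = % viability versus median cells-only luminescence | control set = cell-only wells, no compound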
# Starred values were filed as active, the others as inactive; / = no result given.
SMILES,Cav3 T inh,H69AR inhibit,bCat KO growth,HCT116 PTEN-null,HUVEC prolif 384,Lung fibro prol
COc1ccc(C2CC23N=C(c2ccccc2)OC3=O)cc1 (stereo not drawn),/,/,95,97,/,/
COc1ccc(S(=O)(=O)N2CCC(C(=O)N3CCc4ccccc4C3)CC2)cc1C,-5*,67,89,84,91,93
Cc1ccc(CN2CCN(/N=C/c3cc(Br)ccc3O)CC2)cc1,-0.59,/,71,79,/,/
N=c1oc2ccccc2cc1-c1nc(-c2ccc(Cl)cc2)cs1,/,/,80,74,/,/
Cc1ccc(-n2nnnc2SCc2ccccn2)cc1C,0.15,91,101,105,102,102
N#Cc1c(NC(=O)CSc2nnc(-c3ccccc3O)n2-c2ccccc2)sc2c1CCCC2,-4.8*,49,59,56,87,99
CCCCn1c(CN2CCN(c3ccccc3)CC2)nc2c1c(=O)n(C)c(=O)n2C,-0.37,72,22,31,84,99
COc1ccc(-n2cnnc2SCC(=O)c2cc(C)n(Cc3cccs3)c2C)cc1,-5.4*,91,89,95,101,98
COc1c(Cl)cc(Cl)cc1/C=C/C(=O)c1ccc(NC(=O)c2cccs2)cc1,/,/,2.6*,1.8*,/,/
CC(C)(CNC(=S)NCCc1ccccc1)CNC(=S)NCCc1ccccc1,/,/,24,21,/,/
CCC(=O)NC(C)C(c1cccs1)N1CCOCC1 (stereo not drawn),0.14,105,/,/,99,97
O=C(Nc1ccc(OCC(F)(F)C(F)F)c(C(F)(F)F)c1)c1ccccc1,-0.31,/,/,/,/,/
Cc1ccc(S(=O)(=O)N2CCCN(S(=O)(=O)c3ccc4c(c3)OCCO4)CC2)cc1,-0.62,32*,107,92,95,93
Cc1cc(Cl)c(S(=O)(=O)N2CCCCCC2)cc1OCC(=O)NC1CCCCC1,-4.2*,82,17,21,78,91
O=C(Nc1ncc(Cc2cccc(Cl)c2)s1)c1cccs1,-3.3,35*,33,42,31,84
O=C(CCCCl)Oc1ccc2cc(-c3ccc4ccccc4n3)c(=O)oc2c1,/,/,81,79,/,/
COC(=O)C1CCN(C(=O)c2ccccc2Oc2ccccc2)CC1,-0.043,94,91,79,103,95
O=C(NCCc1cccs1)C1CC(c2c(Cl)cccc2Cl)=NO1 (stereo not drawn),0.75,/,27,21,/,/
O=C(Nc1ccccc1)C1(c2ccccc2)CC1(Cl)Cl (stereo not drawn),-7.5*,/,72,69,/,/
COc1ccc(NC(=O)NC23CC4(C)CC(C)(CC(C)(C4)C2)C3)cc1,/,/,37,28,/,/
CCn1cc(C(=O)Nc2ccc(OC)c(S(=O)(=O)N3CCCCC3)c2)c(=O)c2ccc(C)nc21,/,/,87,101,/,/
COc1cc(N2CCCC2)c(OC)cc1/C=C(/C#N)c1ccc(F)cc1,-3.7,86,79,96,94,86
Cc1cc(C)c2cc(CN(CCO)C(=O)Nc3ccc(F)cc3)c(=O)[nH]c2c1,-1.2,38*,93,89,88,95
CCOC(=O)c1cc2n(c1/N=C/N(C)C)-c1ccccc1C2=O,-3.9*,80,104,97,100,100
Cn1c(CCN2CCCCC2)nc2cc(NS(=O)(=O)c3ccc(Cl)cc3)ccc21,1.3,9.8*,13,16,104,100
SMILES,Cav3 T inh,H69AR inhibit,bCat KO growth,HCT116 PTEN-null,HUVEC prolif 384,Lung fibro prol
Cc1cc(C)c(Cc2c(C)nc3c(C(=O)NCc4ccco4)cnn3c2C)c(C)c1,-0.079,74,33,46,59,97
CCCn1c(C)cc(C(=O)COC(=O)CN=C2NS(=O)(=O)c3ccccc32)c1C,/,/,100,95,/,/
CCCn1c(CNc2ccc(Br)cc2)nc2ccccc21,-5.3*,97,55,64,98,88
CCOc1ccc(C(CC(=O)O)NC(=O)C23CC4CC(CC(C4)C2)C3)cc1 (stereo not drawn),1.1,92,91,83,99,96
CC1(C)CC2CC(C)(CN2C(=O)COC(=O)c2ccc(Cl)c(N)c2)C1 (stereo not drawn),-6.4*,79,103,104,107,108
CCOC(=O)c1cnc(-n2nc(C)cc2C)nc1NNc1nc(-c2ccccc2)cc(-c2ccccc2)n1,/,/,4.5*,4,/,/
CCOC(=O)N1CCN(C(=O)c2ccc3nc(N4CCC(C)CC4)sc3c2)CC1,-0.79,/,107,115,102,102
COc1ccc(CN(C)Cc2nc3scc(-c4ccccc4)c3c(=O)[nH]2)cc1OC,/,/,36,39,/,/
